Active and inactive are the calls of the source. The calls are words filed in the database; no cut-off is given here.
System: Micrococcus luteus
Assay: Antibacterial activity against Micrococcus luteus ATCC 381 at 10 mg/ml after 24 to 72 hrs by agar diffusion method
Assay type: functional, organism-based
Settings: not given
How it was run: (§1)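 Bacterial plates: nutrient broth (8 g/l) with 1.5% agar, seeded at 45 °C with spores or vegetative cells to 10^6 cfu/ml. Compounds were dissolved in methanol at 10 mg/ml and applied to 6 mm paper discs, which were dried and laid on the plates. Inhibition zone diameter (mm) and type (complete or incomplete) were scored after 24–72 h.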

| SMILES | Activity |
| --- | --- |
| COc1ccc(/C=C/c2ccccc2O)c(OC)c1 | Active |
| Oc1cccc(/C=C/c2cc(O)c(F)c(O)c2)c1 | Active |
| COc1cc(/C=C/c2cccc(O)c2)cc(OC)c1F | Active |
| COc1cc(/C=C/c2ccccc2O)cc(OC)c1F | Active |
| Oc1ccc(O)c(/C=C/c2ccccc2O)c1 | Active |
| COc1ccc(OC)c(/C=C/c2cccc(O)c2)c1 | Active |
| Oc1cccc(/C=C/c2cc(F)c(F)c(F)c2)c1 | Active |
| Oc1cccc(/C=C/c2cc(O)ccc2O)c1 | Active |
| Oc1ccc(/C=C/c2cc(O)cc(O)c2)cc1 [RESVERATROL] | Active |
| COc1cc(F)c(/C=C/c2cc(O)ccc2O)cc1O | Active |
| Oc1cccc(/C=C/c2cc(O)cc(O)c2)c1 | Active |
| Oc1ccccc1/C=C/c1cc(F)c(F)c(F)c1 | Active |
| COc1ccc(/C=C/c2cccc(O)c2)c(OC)c1 | Active |
| COc1cc(/C=C/c2cccc(O)c2)cc(OC)c1 | Active |

System: Botrytis cinerea
Assay: Antifungal activity against Botrytis cinerea FSU 883 at 10 mg/ml after 24 to 72 hrs by agar diffusion method
Assay type: functional, organism-based
Settings: not given
How it was run: (§2)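 Fungal plates: malt extract/yeast extract (HA) medium with 1.5% agar, seeded at 45 °C with spores or yeast cells to 10^5 cfu/ml. Compounds in methanol at 10 mg/ml were loaded onto 6 mm paper discs and dried before placement. Inhibition zone diameter (mm) and complete or incomplete inhibition were recorded after 24–72 h.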

| SMILES | Activity |
| --- | --- |
| COc1ccc(/C=C/c2ccc(O)cc2)c(OC)c1 | inactive |
| Oc1ccc(/C=C/c2cc(F)c(F)c(F)c2)cc1 | inactive |
| Oc1ccc(/C=C/c2cc(O)cc(O)c2)cc1 [RESVERATROL] | inactive |
| Oc1ccc(/C=C/c2cc(O)c(F)c(O)c2)cc1 | inactive |
| Oc1ccccc1/C=C/c1cc(F)c(F)c(F)c1 | Active |
| COc1cc(/C=C/c2ccc(O)cc2)cc(OC)c1F | inactive |
| COc1cc(/C=C/c2ccc(O)cc2)cc(OC)c1 [PTEROSTILBENE] | inactive |
| COc1ccc(OC)c(/C=C/c2ccc(O)cc2)c1 | inactive |
| Oc1ccc(/C=C/c2cc(O)ccc2O)cc1 | inactive |

System: Brevibacillus brevis
Assay: Antibacterial activity against Bacillus brevis ATTC 9999 at 10 mg/ml after 24 to 72 hrs by agar diffusion method
Assay type: functional, organism-based
Settings: not given
How it was run: as §1

| SMILES | Activity |
| --- | --- |
| COc1ccc(/C=C/c2ccccc2O)c(OC)c1 | Active |
| Oc1cccc(/C=C/c2cc(O)c(F)c(O)c2)c1 | Active |
| CN(C)[C@@H]1C(O)=C(C(N)=O)C(=O)[C@@]2(O)C(O)=C3C(=O)c4c(O)cccc4[C@@](C)(O)[C@H]3C[C@@H]12 | Active |
| COc1cc(/C=C/c2cccc(O)c2)cc(OC)c1F | Active |
| COc1cc(/C=C/c2ccccc2O)cc(OC)c1F | Active |
| Oc1ccc(O)c(/C=C/c2ccccc2O)c1 | Active |
| COc1ccc(/C=C/c2ccc(O)cc2)c(OC)c1 | Active |
| COc1ccc(OC)c(/C=C/c2cccc(O)c2)c1 | Active |
| Oc1cccc(/C=C/c2cc(F)c(F)c(F)c2)c1 | Active |
| Oc1cccc(/C=C/c2cc(O)ccc2O)c1 | Active |
| Oc1ccc(/C=C/c2cc(F)c(F)c(F)c2)cc1 | Active |
| Oc1ccc(/C=C/c2cc(O)cc(O)c2)cc1 [RESVERATROL] | inactive |
| COc1cc(F)c(/C=C/c2cc(O)ccc2O)cc1O | Active |
| Oc1ccc(/C=C/c2cc(O)c(F)c(O)c2)cc1 | Active |
| Oc1cccc(/C=C/c2cc(O)cc(O)c2)c1 | Active |
| Oc1ccccc1/C=C/c1cc(F)c(F)c(F)c1 | Active |
| COc1cc(/C=C/c2ccc(O)cc2)cc(OC)c1F | Active |
| COc1ccc(/C=C/c2cccc(O)c2)c(OC)c1 | Active |
| COc1cc(/C=C/c2cccc(O)c2)cc(OC)c1 | Active |
| COc1cc(/C=C/c2ccc(O)cc2)cc(OC)c1 [PTEROSTILBENE] | Active |
| COc1ccc(OC)c(/C=C/c2ccc(O)cc2)c1 | Active |
| Oc1ccc(/C=C/c2cc(O)ccc2O)cc1 | Active |

System: Penicillium chrysogenum
Assay: Antifungal activity against Penicillium notatum FSU 2721 at 10 mg/ml after 24 to 72 hrs by agar diffusion method
Assay type: functional, organism-based
Settings: not given
How it was run: as §2

| SMILES | Activity |
| --- | --- |
| Oc1ccccc1/C=C/c1cc(F)c(F)c(F)c1 | Active |

System: NIH3T3
Assay: Cytotoxicity against mouse NIH/3T3 cells after 96 hrs by sulforhodamine-B colorimetric assay
Assay type: cell-based
Settings: NIH3T3, 96 h
How it was run: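 Exponentially growing mouse embryonic fibroblasts were seeded and treated 24 h later with serial dilutions for 96 h; DMSO or DMF stayed at or below 0.5%. Cells were fixed with 10% TCA at 4 °C, stained with 0.4% SRB for about 20 min, washed with 1% acetic acid, solubilised in Tris base, and read at 570 nm. Survival is relative to untreated controls. IC50 was obtained by linear interpolation across the 50% line; three independent experiments.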

| SMILES | IC50 [µM] |
| --- | --- |
| COc1ccc(/C=C/c2ccccc2O)c(OC)c1 | > 30 |
| COc1cc(/C=C/c2ccc(OC)c(O)c2)cc(OC)c1 | 0.2 |
| Oc1cccc(/C=C/c2cc(O)c(F)c(O)c2)c1 | > 30 |
| COc1cc(/C=C/c2cccc(O)c2)cc(OC)c1F | 11.8 |
| COc1cc(/C=C/c2ccccc2O)cc(OC)c1F | 14.8 |
| Oc1ccc(O)c(/C=C/c2ccccc2O)c1 | 12.4 |
| COc1ccc(/C=C/c2ccc(O)cc2)c(OC)c1 | 8.2 |
| COc1ccc(/C=C/c2ccc(OC)c(O)c2)c(OC)c1 | 2.1 |
| COc1ccc(OC)c(/C=C/c2cccc(O)c2)c1 | 25.8 |
| Oc1cccc(/C=C/c2cc(F)c(F)c(F)c2)c1 | > 30 |
| Oc1cccc(/C=C/c2cc(O)ccc2O)c1 | 10.5 |
| Oc1ccc(/C=C/c2cc(F)c(F)c(F)c2)cc1 | 6.9 |
| Oc1ccc(O)c(/C=C/c2ccc(O)c(O)c2)c1 | > 30 |
| Oc1ccc(/C=C/c2cc(O)cc(O)c2)cc1 [RESVERATROL] | > 30 |
| COc1ccc(/C=C/c2cc(O)ccc2O)cc1O | > 30 |
| COc1cc(F)c(/C=C/c2cc(O)ccc2O)cc1O | 21.1 |
| Oc1ccc(/C=C/c2cc(O)c(F)c(O)c2)cc1 | > 30 |
| Oc1cccc(/C=C/c2cc(O)cc(O)c2)c1 | > 30 |
| Oc1ccccc1/C=C/c1cc(F)c(F)c(F)c1 | > 30 |
| COc1cc(/C=C/c2ccc(O)cc2)cc(OC)c1F | 11.5 |
| COc1ccc(/C=C/c2cccc(O)c2)c(OC)c1 | 19.6 |
| COc1cc(/C=C/c2cccc(O)c2)cc(OC)c1 | > 30 |
| COc1cc(/C=C/c2ccc(O)cc2)cc(OC)c1 [PTEROSTILBENE] | 12.2 |
| COc1ccc(OC)c(/C=C/c2ccc(O)cc2)c1 | 7.4 |
| Oc1ccc(/C=C/c2cc(O)ccc2O)cc1 | 9.6 |

System: Colletotrichum graminicola
Assay: Antifungal activity against Colletotrichum graminicola M2 at 10 mg/ml after 24 to 72 hrs by agar diffusion method
Assay type: functional, organism-based
Settings: not given
How it was run: as §2

| SMILES | Activity |
| --- | --- |
| Oc1ccccc1/C=C/c1cc(F)c(F)c(F)c1 | Active |

System: Eremothecium coryli
Assay: Antifungal activity against Nematospora coryli ATCC 10647 at 10 mg/ml after 24 to 72 hrs by agar diffusion method
Assay type: functional, organism-based
Settings: not given
How it was run: as §2

| SMILES | Activity |
| --- | --- |
| Oc1ccc(/C=C/c2cc(F)c(F)c(F)c2)cc1 | Active |
| Oc1ccccc1/C=C/c1cc(F)c(F)c(F)c1 | Active |

System: Enterobacter cloacae subsp. dissolvens
Assay: Antibacterial activity against Enterobacter dissolvens ATCC 222 at 10 mg/ml after 24 to 72 hrs by agar diffusion method
Assay type: functional, organism-based
Settings: not given
How it was run: as §1

| SMILES | Activity |
| --- | --- |
| COc1ccc(/C=C/c2ccccc2O)c(OC)c1 | inactive |
| Oc1cccc(/C=C/c2cc(O)c(F)c(O)c2)c1 | inactive |
| COc1cc(/C=C/c2cccc(O)c2)cc(OC)c1F | inactive |
| COc1cc(/C=C/c2ccccc2O)cc(OC)c1F | inactive |
| Oc1ccc(O)c(/C=C/c2ccccc2O)c1 | inactive |
| COc1ccc(/C=C/c2ccc(O)cc2)c(OC)c1 | inactive |
| COc1ccc(OC)c(/C=C/c2cccc(O)c2)c1 | inactive |
| Oc1cccc(/C=C/c2cc(F)c(F)c(F)c2)c1 | inactive |
| Oc1cccc(/C=C/c2cc(O)ccc2O)c1 | inactive |
| Oc1ccc(/C=C/c2cc(F)c(F)c(F)c2)cc1 | inactive |
| Oc1ccc(O)c(/C=C/c2ccc(O)c(O)c2)c1 | inactive |
| Oc1ccc(/C=C/c2cc(O)cc(O)c2)cc1 [RESVERATROL] | inactive |
| COc1ccc(/C=C/c2cc(O)ccc2O)cc1O | inactive |
| COc1cc(F)c(/C=C/c2cc(O)ccc2O)cc1O | inactive |
| Oc1ccc(/C=C/c2cc(O)c(F)c(O)c2)cc1 | inactive |
| Oc1cccc(/C=C/c2cc(O)cc(O)c2)c1 | inactive |
| Oc1ccccc1/C=C/c1cc(F)c(F)c(F)c1 | inactive |
| COc1cc(/C=C/c2ccc(O)cc2)cc(OC)c1F | inactive |
| COc1ccc(/C=C/c2cccc(O)c2)c(OC)c1 | inactive |
| COc1cc(/C=C/c2cccc(O)c2)cc(OC)c1 | inactive |
| COc1cc(/C=C/c2ccc(O)cc2)cc(OC)c1 [PTEROSTILBENE] | inactive |
| COc1ccc(OC)c(/C=C/c2ccc(O)cc2)c1 | inactive |
| Oc1ccc(/C=C/c2cc(O)ccc2O)cc1 | inactive |

System: Bacillus subtilis
Assay: Antibacterial activity against Bacillus subtilis ATTC 6633 at 10 mg/ml after 24 to 72 hrs by agar diffusion method
Assay type: functional, organism-based
Settings: not given
How it was run: as §1

| SMILES | Activity |
| --- | --- |
| COc1ccc(/C=C/c2ccccc2O)c(OC)c1 | Active |
| Oc1cccc(/C=C/c2cc(O)c(F)c(O)c2)c1 | Active |
| COc1cc(/C=C/c2cccc(O)c2)cc(OC)c1F | Active |
| COc1cc(/C=C/c2ccccc2O)cc(OC)c1F | Active |
| Oc1ccc(O)c(/C=C/c2ccccc2O)c1 | Active |
| COc1ccc(OC)c(/C=C/c2cccc(O)c2)c1 | Active |
| Oc1cccc(/C=C/c2cc(F)c(F)c(F)c2)c1 | Active |
| Oc1cccc(/C=C/c2cc(O)ccc2O)c1 | Active |
| COc1cc(F)c(/C=C/c2cc(O)ccc2O)cc1O | Active |
| Oc1cccc(/C=C/c2cc(O)cc(O)c2)c1 | Active |
| Oc1ccccc1/C=C/c1cc(F)c(F)c(F)c1 | Active |
| COc1ccc(/C=C/c2cccc(O)c2)c(OC)c1 | Active |
| COc1cc(/C=C/c2cccc(O)c2)cc(OC)c1 | Active |

System: Rhizomucor miehei
Assay: Antifungal activity against Mucor miehei FSU 769 at 10 mg/ml after 24 to 72 hrs by agar diffusion method
Assay type: functional, organism-based
Settings: not given
How it was run: as §2

| SMILES | Activity |
| --- | --- |
| Oc1cccc(/C=C/c2cc(F)c(F)c(F)c2)c1 | Active |
| Oc1ccccc1/C=C/c1cc(F)c(F)c(F)c1 | Active |

Reference: ChEMBL document CHEMBL1817619, “Synthesis and antimicrobial activity of (E) stilbene derivatives” (Bioorg Med Chem, 2011)
